In ChEMBL document CHEMBL1135300, “The mechanism of the irreversible inhibition of estrone sulfatase (ES) through the consideration of a range of methane- and amino-sulfonate-based compounds” (Bioorg Med Chem Lett, 2002):

How the values were obtained:
Steryl-sulfatase = molecular target: T1, Steryl-sulfatase (Homo sapiens, UniProt P08842); experiment: In vitro inhibition of estrone sulfatase.
T1 sequence (P08842 whole entry): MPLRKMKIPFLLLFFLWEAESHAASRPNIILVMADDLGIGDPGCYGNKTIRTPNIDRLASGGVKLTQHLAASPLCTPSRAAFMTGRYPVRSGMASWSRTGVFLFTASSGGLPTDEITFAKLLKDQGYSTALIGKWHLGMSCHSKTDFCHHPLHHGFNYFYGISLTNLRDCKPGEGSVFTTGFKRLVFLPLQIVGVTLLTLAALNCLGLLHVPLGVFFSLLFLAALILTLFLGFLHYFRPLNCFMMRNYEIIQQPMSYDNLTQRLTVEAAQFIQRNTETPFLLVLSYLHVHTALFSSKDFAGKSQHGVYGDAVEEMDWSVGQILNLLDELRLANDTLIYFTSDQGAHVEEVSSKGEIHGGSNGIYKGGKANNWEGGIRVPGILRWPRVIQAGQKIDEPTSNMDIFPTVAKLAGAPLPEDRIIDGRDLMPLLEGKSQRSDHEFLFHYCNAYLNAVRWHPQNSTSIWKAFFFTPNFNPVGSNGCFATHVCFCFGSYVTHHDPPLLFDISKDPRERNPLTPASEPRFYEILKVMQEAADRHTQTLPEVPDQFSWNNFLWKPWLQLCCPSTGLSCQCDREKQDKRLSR
Procedure, shortened: (§1)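 ³H-estrone sulfate (750,000 dpm per tube) with inhibitors from ethanol stock, ethanol evaporated under nitrogen. Placental microsomes in 0.05 M Tris–HCl, pH 7.2, were prewarmed 5 min at 37 °C, then added; 1 mL total, incubated 20 min at 37 °C. Toluene quench, extraction, and scintillation counting of product. Triplicates; no-inhibitor controls; boiled-microsome blanks.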

[1] = molecular target: T2, Steryl-sulfatase (Homo sapiens) (UniProt P08842); experiment: In vitro inhibition of estrone sulfatase at 1 mM.; procedure, shortened: as §1
T2 sequence (whole entry): T1 sequence (P08842 whole entry)

[2] = molecular target: T2, Steryl-sulfatase (Homo sapiens); experiment: In vitro inhibition of estrone sulfatase at 10 mM.; procedure, shortened: as §1

| Structure (SMILES) | IC50 (Steryl-sulfatase) [uM l-1] | inhibition [1] [%] | inhibition [2] [%] |
| --- | --- | --- | --- |
| NS(=O)(=O)Oc1ccccc1 [PHENYLSULFAMATE] | > 10000 | 29.7 |  |
| NS(=O)(=O)Oc1ccc(F)cc1 | 537 | 37 |  |
| NS(=O)(=O)OCC(Cl)(Cl)Cl | 750 | 60 |  |
| NS(=O)(=O)Oc1ccc([N+](=O)[O-])cc1 | 330 | 82.5 |  |
| Cc1ccc(OS(N)(=O)=O)cc1 | > 10000 | 27.4 |  |
| NS(=O)(=O)Oc1ccc(I)cc1 | 560 | 66 |  |
| CCCCCCCCCOS(N)(=O)=O |  |  | 0 |
| N#Cc1ccc(OS(N)(=O)=O)cc1 | 300 | 74.4 |  |
| CCCCCCCOS(N)(=O)=O |  |  | 0 |
| NS(=O)(=O)Oc1cccc(F)c1 | 2089 | 79.6 |  |
| NS(=O)(=O)Oc1ccc(Br)cc1 | 912 | 50.8 |  |
| NS(=O)(=O)OCC(Cl)Cl |  | 30 |  |
| NS(=O)(=O)Oc1ccc(Cl)cc1 | 1585 | 37.6 |  |
| NS(=O)(=O)OCCCl |  | 15 |  |
| CCCCCCCCOS(N)(=O)=O |  |  | 0 |

Second part, the molecule after the results:

| IC50 (Steryl-sulfatase) [uM l-1] | inhibition [1] [%] | inhibition [2] [%] | Structure (SMILES) |
| --- | --- | --- | --- |
| 257 | 75.1 |  | NS(=O)(=O)Oc1cccc(Br)c1 |
|  | 17 |  | CCCCCCCCCCCCOS(C)(=O)=O |
| 120 | 90.4 |  | NS(=O)(=O)Oc1cccc([N+](=O)[O-])c1 |
| 191 | 84.3 |  | N#Cc1cccc(OS(N)(=O)=O)c1 |
| 2089 | 39.5 |  | Cc1cccc(OS(N)(=O)=O)c1 |
| 537 | 62 |  | NS(=O)(=O)Oc1cccc(Cl)c1 |
| 120 | 89.4 |  | NS(=O)(=O)Oc1cccc(I)c1 |
|  | 28 |  | CCCCCCCCCOS(C)(=O)=O |
